Source: ChEMBL document CHEMBL1147862, “Studies on synthesis and pharmacological activities of 3,6-disubstituted-1,2,4-triazolo[3,4-b]-1,3,4-thiadiazoles and their dihydro analogues” (2007)

Legend:
Format in all cases: functional
Staphylococcus aureus [1] = assay: Antibacterial activity against Staphylococcus aureus at 10 ug/ml by agar plate diffusion technique; details: read-out: IZ
Candida albicans [2] = assay: Antifungal activity against Candida albicans at 30 ug/ml by paper disc method; details: read-out: IZ
Pseudomonas aeruginosa [3] = assay: Antibacterial activity against Pseudomonas aeruginosa at 30 ug/ml by agar plate diffusion technique; details: read-out: IZ
Aspergillus niger [4] = assay: Antifungal activity against Aspergillus niger at 20 ug/ml by paper disc method; details: read-out: IZ
Staphylococcus aureus [5] = assay: Antibacterial activity against Staphylococcus aureus at 30 ug/ml by agar plate diffusion technique; details: read-out: IZ
Escherichia coli [6] = assay: Antibacterial activity against Escherichia coli at 30 ug/ml by agar plate diffusion technique; details: read-out: IZ
Aspergillus niger [7] = assay: Antifungal activity against Aspergillus niger at 30 ug/ml by paper disc method; details: read-out: IZ
Bacillus subtilis [8] = assay: Antibacterial activity against Bacillus subtilis at 10 ug/ml by agar plate diffusion technique; details: read-out: IZ
Candida albicans [9] = assay: Antifungal activity against Candida albicans at 20 ug/ml by paper disc method; details: read-out: IZ
Pseudomonas aeruginosa [10] = assay: Antibacterial activity against Pseudomonas aeruginosa at 20 ug/ml by agar plate diffusion technique; details: read-out: IZ
Pseudomonas aeruginosa [11] = assay: Antibacterial activity against Pseudomonas aeruginosa at 10 ug/ml by agar plate diffusion technique; details: read-out: IZ
Bacillus subtilis [12] = assay: Antibacterial activity against Bacillus subtilis at 30 ug/ml by agar plate diffusion technique; details: read-out: IZ
Escherichia coli [13] = assay: Antibacterial activity against Escherichia coli at 20 ug/ml by agar plate diffusion technique; details: read-out: IZ
Aspergillus niger [14] = assay: Antifungal activity against Aspergillus niger at 10 ug/ml by paper disc method; details: read-out: IZ
Bacillus subtilis [15] = assay: Antibacterial activity against Bacillus subtilis at 20 ug/ml by agar plate diffusion technique; details: read-out: IZ
Escherichia coli [16] = assay: Antibacterial activity against Escherichia coli at 10 ug/ml by agar plate diffusion technique; details: read-out: IZ
Candida albicans [17] = assay: Antifungal activity against Candida albicans at 10 ug/ml by paper disc method; details: read-out: IZ
Staphylococcus aureus [18] = assay: Antibacterial activity against Staphylococcus aureus at 20 ug/ml by agar plate diffusion technique; details: read-out: IZ
Mus musculus [19] = assay: Analgesic activity in Swiss mouse assessed as increase in reaction time at 20 mg/kg, po after 90 mins by Eddy's hot plate technique
Procedure, shortened: (§1)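 Swiss mice of either sex, 25–35 g, placed one at a time on a hot plate held at 55 °C. End point is paw licking or jumping, whichever comes first, with a 15 s cut-off to avoid paw injury. Reaction time is recorded and reported as percent increase in reaction time.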

Mus musculus [20] = assay: Analgesic activity in Swiss mouse assessed as increase in reaction time at 20 mg/kg, po after 60 mins by Eddy's hot plate technique; procedure, shortened: as §1
Rattus norvegicus [21] = assay: Antiinflammatory activity in Wistar Albino rat assessed as inhibition of carrageenan-induced paw oedema at 20 mg/kg after 4 hrs relative to control
Procedure, shortened: (§2)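 Wistar albino rats, 150–200 g, six per group, dosed orally with a 20 mg/kg suspension; control gets 0.1 ml 1% gum acacia. After 30 min, 0.1 ml 1% carrageenan in saline is injected subplantar into the right hind paw. Paw volume is read by plethysmograph at 0–4 h. Inhibition = 100(1 − Vtest/Vcontrol) on mean volume increase.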

Rattus norvegicus [22] = assay: Antiinflammatory activity in Wistar Albino rat assessed as inhibition of carrageenan-induced paw oedema at 20 mg/kg after 1 hr relative to control; procedure, shortened: as §2
Rattus norvegicus [23] = assay: Antiinflammatory activity in Wistar Albino rat assessed as inhibition of carrageenan-induced paw oedema at 20 mg/kg after 2 hrs relative to control; procedure, shortened: as §2
Rattus norvegicus [24] = assay: Antiinflammatory activity in Wistar Albino rat assessed as inhibition of carrageenan-induced paw oedema at 20 mg/kg after 3 hrs relative to control; procedure, shortened: as §2
Mus musculus [25] = assay: Analgesic activity in Swiss mouse assessed as increase in reaction time at 20 mg/kg, po after 30 mins by Eddy's hot plate technique; procedure, shortened: as §1

Row | SMILES | zone of inhibition at 10 µg/mL (Staphylococcus aureus [1]) [mm] | zone of inhibition at 30 µg/mL (Candida albicans [2]) [mm] | zone of inhibition at 30 µg/mL (Pseudomonas aeruginosa [3]) [mm] | zone of inhibition at 20 µg/mL (Aspergillus niger [4]) [mm] | zone of inhibition at 30 µg/mL (Staphylococcus aureus [5]) [mm] | zone of inhibition at 30 µg/mL (Escherichia coli [6]) [mm] | zone of inhibition at 30 µg/mL (Aspergillus niger [7]) [mm] | zone of inhibition at 10 µg/mL (Bacillus subtilis [8]) [mm] | zone of inhibition at 20 µg/mL (Candida albicans [9]) [mm] | zone of inhibition at 20 µg/mL (Pseudomonas aeruginosa [10]) [mm] | zone of inhibition at 10 µg/mL (Pseudomonas aeruginosa [11]) [mm] | zone of inhibition at 30 µg/mL (Bacillus subtilis [12]) [mm] | zone of inhibition at 20 µg/mL (Escherichia coli [13]) [mm] | zone of inhibition at 10 µg/mL (Aspergillus niger [14]) [mm] | zone of inhibition at 20 µg/mL (Bacillus subtilis [15]) [mm] | zone of inhibition at 10 µg/mL (Escherichia coli [16]) [mm] | zone of inhibition at 10 µg/mL (Candida albicans [17]) [mm] | zone of inhibition at 20 µg/mL (Staphylococcus aureus [18]) [mm] | Activity (Mus musculus [19]) [%] | Activity (Mus musculus [20]) [%] | also measured
1 | COc1ccc(Cc2nnc(S)n2N)cc1OC | 4.72 | 11 | 8.24 | 4.92 | 9.52 | 10.1 | 10.7 | 5.06 | 5.14 | 6.76 | 5.06 | 9.83 | 7.58 | 2.67 | 7.26 | 4.86 | 2.76 | 7.14 |  |  | 
2 | Cc1occc1-c1nnc2sc(-c3ccnc4ccccc34)nn12 | 8.16 | 19.2 | 19.1 | 12 | 19.1 | 19.4 | 19.6 | 8.14 | 11 | 14.2 | 8.17 | 19.8 | 15.3 | 6.14 | 14.1 | 8.74 | 5.78 | 14.1 | 19.24 | 10.24 | inhibition in vivo at 20 mg/kg (Rattus norvegicus [21]): 23.4%; inhibition in vivo at 20 mg/kg (Rattus norvegicus [22]): 12.5%; inhibition in vivo at 20 mg/kg (Rattus norvegicus [23]): 17.1%; inhibition in vivo at 20 mg/kg (Rattus norvegicus [24]): 20.3%; Activity (Mus musculus [25]): 5.62%
3 | O=C([O-])Cc1ccccc1Nc1c(Cl)cccc1Cl.[Na+] [DICLOFENAC SODIUM] |  |  |  |  |  |  |  |  |  |  |  |  |  |  |  |  |  |  | 43.25 | 38.15 | Activity (Mus musculus [25]): 32.23%
4 | COc1ccc(Cl)c(-c2nnc3n2NC(c2ccc([N+](=O)[O-])o2)S3)c1 (centres undefined) | 5.2 | 15.2 | 13.2 | 9.72 | 14.2 | 15.1 | 14.5 | 5.12 | 11.3 | 7.36 | 4.88 | 13.6 | 10.1 | 5.32 | 8.71 | 5.21 | 5.58 | 8.82 | 23.45 | 14.1 | inhibition in vivo at 20 mg/kg (Rattus norvegicus [21]): 24.2%; inhibition in vivo at 20 mg/kg (Rattus norvegicus [22]): 15.6%; inhibition in vivo at 20 mg/kg (Rattus norvegicus [23]): 18.5%; inhibition in vivo at 20 mg/kg (Rattus norvegicus [24]): 21.7%; Activity (Mus musculus [25]): 5.71%
5 | O=C(N[C@H](CO)[C@H](O)c1ccc([N+](=O)[O-])cc1)C(Cl)Cl [CHLORAMPHENICOL] |  |  | 25.4 |  | 26.1 | 23.7 |  |  |  |  |  | 24.6 |  |  |  |  |  |  |  |  | 
6 | COc1ccc(Cc2nnc3sc(-c4ccnc(F)c4)nn23)cc1OC | 7.1 | 21.7 | 19.3 | 12.4 | 19.2 | 19.3 | 21 | 7.64 | 14.8 | 14.9 | 8.21 | 19.3 | 14.4 | 7.14 | 14.4 | 7.96 | 8.14 | 13.8 | 22.66 | 10.3 | inhibition in vivo at 20 mg/kg (Rattus norvegicus [21]): 21.5%; inhibition in vivo at 20 mg/kg (Rattus norvegicus [22]): 11.1%; inhibition in vivo at 20 mg/kg (Rattus norvegicus [23]): 14.3%; inhibition in vivo at 20 mg/kg (Rattus norvegicus [24]): 16.7%; Activity (Mus musculus [25]): 2.83%
7 | CN[C@H](CC(C)C)C(=O)N[C@H]1C(=O)N[C@@H](CC(N)=O)C(=O)N[C@H]2C(=O)N[C@H]3C(=O)N[C@H](C(=O)N[C@H](C(=O)O)c4cc(O)cc(O)c4-c4cc3ccc4O)[C@H](O)c3ccc(c(Cl)c3)Oc3cc2cc(c3O[C@@H]2O[C@H](CO)[C@@H](O)[C@H](O)[C@H]2O[C@H]2C[C@](C)(N)[C@H](O)[C@H](C)O2)Oc2ccc(cc2Cl)[C@H]1O [VANCOMYCIN] |  |  |  |  |  |  |  |  |  |  |  | 23 |  |  |  |  |  |  |  |  | 
8 | CCCCC1C(=O)N(c2ccccc2)N(c2ccccc2)C1=O [PHENYLBUTAZONE] |  |  |  |  |  |  |  |  |  |  |  |  |  |  |  |  |  |  |  |  | inhibition in vivo at 20 mg/kg (Rattus norvegicus [21]): 45.4%; inhibition in vivo at 20 mg/kg (Rattus norvegicus [22]): 21.2%; inhibition in vivo at 20 mg/kg (Rattus norvegicus [23]): 33.6%; inhibition in vivo at 20 mg/kg (Rattus norvegicus [24]): 40.8%
9 | COc1ccc(Cl)c(-c2nnc(S)n2N)c1 | 5.16 | 9.79 | 9.1 | 5.02 | 9.06 | 9.17 | 11 | 4.25 | 5.18 | 7.26 | 5.23 | 10.1 | 7.16 | 2.59 | 7.05 | 5.08 | 2.33 | 7.28 |  |  | 
10 | COC1=CC(=O)C[C@@H](C)[C@]12Oc1c(Cl)c(OC)cc(OC)c1C2=O [GRISEOFULVIN] |  | 24.7 |  |  |  |  | 23.1 |  |  |  |  |  |  |  |  |  |  |  |  |  | 
11 | NCC[C@H](O)C(=O)N[C@@H]1C[C@H](N)[C@@H](O[C@H]2O[C@H](CN)[C@@H](O)[C@H](O)[C@H]2O)[C@H](O)[C@H]1O[C@H]1O[C@H](CO)[C@@H](O)[C@H](N)[C@H]1O [AMIKACIN] |  |  | 23 |  |  |  |  |  |  |  |  |  |  |  |  |  |  |  |  |  | 
12 | Cc1occc1-c1nnc(S)n1N | 5.46 | 12.4 | 12.8 | 6.94 | 11.3 | 12.8 | 13.5 | 5.8 | 6.82 | 9.16 | 6.12 | 11.2 | 9.16 | 3.27 | 8.94 | 6.74 | 3 | 8.16 |  |  | 
